ChEMBL document CHEMBL4602726, “Discovery of the First Vitamin K Analogue as a Potential Treatment of Pharmacoresistant Seizures” (J Med Chem, 2020)

Legend:
[1] = Drug level in CD1 mouse brain at 400 mg/kg, ip after 2 hrs by LC-MS/MS analysis; assay type: ADME, organism-based; details: read-out: Drug uptake
Procedure, shortened: (§1)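 Male mice fasted overnight and given ip dose in 95% Miglyol 840/5% DMSO. Plasma precipitated 3:1 with acetonitrile plus internal standard. Brain homogenized 3:1 in PBS, then acetonitrile extraction. LC-MS/MS in MRM mode, standard curve 1 ng/mL–10 μg/mL. Ratio = mean tissue (ng/g) over mean plasma (ng/mL) concentration.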

[2] = Drug level in CD1 mouse brain at 400 mg/kg, ip after 4 hrs by LC-MS/MS analysis; assay type: ADME, organism-based; details: read-out: Drug uptake; procedure, shortened: as §1
[3] = Drug level in CD1 mouse plasma at 400 mg/kg, ip after 1 hr by LC-MS/MS analysis; assay type: ADME, organism-based; procedure, shortened: as §1
[4] = Drug level in CD1 mouse plasma at 400 mg/kg, ip after 8 hrs by LC-MS/MS analysis; assay type: ADME, organism-based; procedure, shortened: as §1
[5] = AUClast in CD1 mouse at 20 mg/kg, ip measured after 0.083 to 24 hrs by LC-MS/MS analysis; assay type: ADME, organism-based; parameters: time lower 0.083 hr, dose 20 mg/kg, time upper 24 hr, route intraperitoneal; details: in vivo
Procedure, shortened: (§2)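 Male CD-1 mice, 3 per route. Oral and ip at 20 mg/kg by gavage needle; iv at 5 mg/kg by tail vein. Vehicles were 20% DMA:40% PEG300:40% H2O for oral/iv and 5% DMSO:95% Neobee for ip. Blood sampled 0.083–24 h, plasma protein-precipitated with acetonitrile plus internal standard, LC-MS/MS (MRM). Non-compartmental analysis, linear trapezoidal AUC.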

[6] = Drug level in CD1 mouse brain at 400 mg/kg, ip after 8 hrs by LC-MS/MS analysis; assay type: ADME, organism-based; details: read-out: Drug uptake; procedure, shortened: as §1
Mus musculus = assay: Anti-seizure activity in CF1 mouse assessed as attenuation of psychomotor seizures at stimulus intensities of 44 mA at 400 mg/kg, ip measured at 0.25 to 4 hrs by 6 Hz limbic seizure test relative to control; assay type: functional
Procedure, shortened: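 Male CF-1 mice, n=8 per dose. 6 Hz, 3 s corneal stimulation at 32 or 44 mA. Compound given ip in miglyol840/DMSO (95%/5%). Time of peak effect found by testing at 0.25–4 h; dose-response run at that time. Protected if no stun, jaw/forelimb clonus, vibrissae twitching or Straub tail for ≥1 s. ED50 by Probit analysis.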

[7] = Toxicity in CF1 mouse assessed as induction of motor impairment during acute (1 hr) observation period up to 800 mg/kg by rotarod assay; assay type: organism-based; details: in vivo
Procedure, shortened: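 Rotarod at 6 rpm on the same animals immediately before 6 Hz stimulation, 1 h after ip dosing. A mouse falling three times within one minute was scored impaired.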

Cytochrome P450 1A2 = biological target: T1, Cytochrome P450 1A2 (Homo sapiens, UniProt P05177); assay: Inhibition of CYP1A2 in human liver microsomes using isoform-specific probe substrates incubated for 15 to 30 mins by LC-MS/MS analysis; assay type: ADME
T1 sequence (P05177 whole entry): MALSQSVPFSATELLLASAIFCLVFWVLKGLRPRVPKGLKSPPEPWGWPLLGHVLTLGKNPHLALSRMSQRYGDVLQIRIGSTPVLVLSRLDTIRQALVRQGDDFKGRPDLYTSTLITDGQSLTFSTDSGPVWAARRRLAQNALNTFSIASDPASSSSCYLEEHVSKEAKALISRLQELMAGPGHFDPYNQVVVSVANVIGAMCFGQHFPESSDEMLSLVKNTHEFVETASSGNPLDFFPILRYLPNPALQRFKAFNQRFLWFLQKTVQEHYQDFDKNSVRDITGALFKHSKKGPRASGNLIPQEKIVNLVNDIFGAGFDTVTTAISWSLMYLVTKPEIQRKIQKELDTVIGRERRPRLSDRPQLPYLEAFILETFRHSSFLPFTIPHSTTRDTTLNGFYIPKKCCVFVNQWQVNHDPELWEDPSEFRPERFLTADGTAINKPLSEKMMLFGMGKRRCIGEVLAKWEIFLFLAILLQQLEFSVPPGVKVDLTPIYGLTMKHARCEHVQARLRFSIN
Procedure, shortened: (§3)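 Pooled mixed-gender human liver microsomes 0.2 mg/mL in 100 mM potassium phosphate with 2 mM NADPH. Isoform-specific probe substrates near Km. Organic solvent ≤1% final. Incubated 37°C for 15–30 min, quenched with acetonitrile plus internal standard. Probe metabolites measured by LC-MS/MS; percent inhibition versus vehicle, IC50 by variable-slope sigmoid fit.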

Cytochrome P450 2C19 = Cytochrome P450 2C19 (Homo sapiens, UniProt P33261); assay: Inhibition of CYP2C19 in human liver microsomes using isoform-specific probe substrates incubated for 15 to 30 mins by LC-MS/MS analysis; assay type: ADME; procedure, shortened: as §3
[8] = Ratio of drug level in brain to plasma in CD1 mouse at 400 mg/kg, ip after 4 hrs by LC-MS/MS analysis; assay type: ADME, organism-based; details: brain and plasma, read-out: BPR; procedure, shortened: as §1
[9] = biological target: Voltage-gated inwardly rectifying potassium channel KCNH2 (Homo sapiens, UniProt Q12809); assay: Inhibition of human ERG
[10] = Toxicity in CF1 mouse assessed as induction of lethargy; details: in vivo
[11] = Toxicity in CF1 mouse assessed as induction of abdominal constriction measured during 1 hr observation period by writhing test; details: in vivo
[12] = Cmax in CD1 mouse at 5 mg/kg, iv measured after 0.083 to 24 hrs by LC-MS/MS analysis; assay type: ADME, organism-based; parameters: dose 5 mg/kg, route intravenous; details: in vivo; procedure, shortened: as §2
Danio rerio = organism: Danio rerio; assay: Increase in ATP concentration in zebrafish at 1 uM incubated for 24 hrs by fluorometric ATP assay relative to control; assay type: functional
Procedure, shortened: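 7 dpf zebrafish larvae, one per well, kept at 28.5°C for 24 h with compound in E3 buffer (DMSO stock). DMSO vehicle in control wells. Twelve fish per condition pooled, flash-frozen, homogenized in ATP buffer and centrifuged. ATP in the supernatant read by fluorescence at ex 535/em 587 nm, normalized to total protein (BCA), and expressed as nmole/mg relative to DMSO control. n = 7–13.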

Cytochrome P450 2C9 = Cytochrome P450 2C9 (Homo sapiens, UniProt P11712); assay: Inhibition of CYP2C9 in human liver microsomes using isoform-specific probe substrates incubated for 15 to 30 mins by LC-MS/MS analysis; assay type: ADME; procedure, shortened: as §3
[13] = Drug level in CD1 mouse brain at 400 mg/kg, ip after 0.5 hrs by LC-MS/MS analysis; assay type: ADME, organism-based; details: read-out: Drug uptake; procedure, shortened: as §1
Cytochrome P450 3A4 = Cytochrome P450 3A4 (Homo sapiens, UniProt P08684); assay: Inhibition of CYP3A4 in human liver microsomes using isoform-specific probe substrates incubated for 15 to 30 mins by LC-MS/MS analysis; assay type: ADME; procedure, shortened: as §3
[14] = Drug level in CD1 mouse brain at 400 mg/kg, ip after 1 hr by LC-MS/MS analysis; assay type: ADME, organism-based; details: read-out: Drug uptake; procedure, shortened: as §1

Voltage-gated inwardly rectifying potassium channel KCNH2, sequence (Q12809 whole entry): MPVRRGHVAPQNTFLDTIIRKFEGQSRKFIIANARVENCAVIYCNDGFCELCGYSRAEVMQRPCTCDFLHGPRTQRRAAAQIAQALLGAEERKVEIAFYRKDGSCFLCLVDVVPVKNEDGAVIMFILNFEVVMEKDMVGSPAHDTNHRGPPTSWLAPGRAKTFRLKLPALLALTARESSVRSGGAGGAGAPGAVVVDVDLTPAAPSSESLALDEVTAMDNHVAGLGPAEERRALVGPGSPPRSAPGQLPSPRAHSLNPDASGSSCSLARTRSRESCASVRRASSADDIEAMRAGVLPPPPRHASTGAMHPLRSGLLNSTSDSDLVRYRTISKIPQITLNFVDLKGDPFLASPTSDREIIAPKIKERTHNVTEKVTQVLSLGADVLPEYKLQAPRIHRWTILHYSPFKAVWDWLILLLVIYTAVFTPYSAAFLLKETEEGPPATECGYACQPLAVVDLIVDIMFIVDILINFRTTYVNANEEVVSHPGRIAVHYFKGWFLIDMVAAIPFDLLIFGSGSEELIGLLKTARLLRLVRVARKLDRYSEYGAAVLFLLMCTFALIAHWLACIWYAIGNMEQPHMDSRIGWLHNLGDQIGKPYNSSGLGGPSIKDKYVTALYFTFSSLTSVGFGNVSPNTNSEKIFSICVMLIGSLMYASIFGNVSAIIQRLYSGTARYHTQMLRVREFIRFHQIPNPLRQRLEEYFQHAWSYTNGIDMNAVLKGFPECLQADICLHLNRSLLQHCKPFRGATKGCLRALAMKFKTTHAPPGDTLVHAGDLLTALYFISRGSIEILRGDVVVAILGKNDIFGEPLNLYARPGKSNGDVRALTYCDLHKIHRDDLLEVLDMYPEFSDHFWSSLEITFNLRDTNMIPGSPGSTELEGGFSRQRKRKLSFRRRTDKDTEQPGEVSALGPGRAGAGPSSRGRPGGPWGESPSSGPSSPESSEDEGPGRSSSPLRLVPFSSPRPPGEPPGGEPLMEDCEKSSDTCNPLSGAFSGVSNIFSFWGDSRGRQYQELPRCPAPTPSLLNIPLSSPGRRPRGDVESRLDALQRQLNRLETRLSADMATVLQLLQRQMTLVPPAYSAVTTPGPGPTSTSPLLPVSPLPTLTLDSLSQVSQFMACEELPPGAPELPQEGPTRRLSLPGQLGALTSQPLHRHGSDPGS
Cytochrome P450 3A4, sequence (P08684 whole entry, canonical isoform): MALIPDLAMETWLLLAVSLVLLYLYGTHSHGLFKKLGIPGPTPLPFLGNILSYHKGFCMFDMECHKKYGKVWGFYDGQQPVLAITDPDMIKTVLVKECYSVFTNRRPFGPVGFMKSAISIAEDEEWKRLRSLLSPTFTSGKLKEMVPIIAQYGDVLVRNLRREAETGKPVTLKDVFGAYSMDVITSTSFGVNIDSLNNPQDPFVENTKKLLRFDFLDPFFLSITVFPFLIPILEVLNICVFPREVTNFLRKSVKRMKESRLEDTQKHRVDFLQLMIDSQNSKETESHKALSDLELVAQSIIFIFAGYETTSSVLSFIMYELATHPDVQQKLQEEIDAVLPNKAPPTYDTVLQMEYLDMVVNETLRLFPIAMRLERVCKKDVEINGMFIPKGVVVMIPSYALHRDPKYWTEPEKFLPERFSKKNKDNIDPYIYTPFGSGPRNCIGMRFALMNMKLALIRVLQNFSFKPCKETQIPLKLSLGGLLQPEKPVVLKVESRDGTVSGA
Cytochrome P450 2C9, sequence (P11712 whole entry, canonical isoform): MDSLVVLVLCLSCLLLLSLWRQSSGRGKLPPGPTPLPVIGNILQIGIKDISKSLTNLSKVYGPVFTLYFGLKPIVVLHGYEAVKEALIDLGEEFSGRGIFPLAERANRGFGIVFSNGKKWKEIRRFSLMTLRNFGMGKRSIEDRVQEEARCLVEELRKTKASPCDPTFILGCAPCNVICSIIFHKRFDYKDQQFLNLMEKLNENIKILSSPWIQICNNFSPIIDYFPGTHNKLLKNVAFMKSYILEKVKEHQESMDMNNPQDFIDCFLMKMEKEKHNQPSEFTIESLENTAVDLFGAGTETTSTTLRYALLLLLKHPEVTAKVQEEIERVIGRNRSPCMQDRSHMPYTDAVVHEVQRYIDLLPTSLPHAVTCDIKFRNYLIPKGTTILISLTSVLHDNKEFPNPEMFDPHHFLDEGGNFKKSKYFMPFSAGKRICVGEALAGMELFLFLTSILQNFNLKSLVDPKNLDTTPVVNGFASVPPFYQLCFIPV
Cytochrome P450 2C19, sequence (P33261 whole entry, canonical isoform): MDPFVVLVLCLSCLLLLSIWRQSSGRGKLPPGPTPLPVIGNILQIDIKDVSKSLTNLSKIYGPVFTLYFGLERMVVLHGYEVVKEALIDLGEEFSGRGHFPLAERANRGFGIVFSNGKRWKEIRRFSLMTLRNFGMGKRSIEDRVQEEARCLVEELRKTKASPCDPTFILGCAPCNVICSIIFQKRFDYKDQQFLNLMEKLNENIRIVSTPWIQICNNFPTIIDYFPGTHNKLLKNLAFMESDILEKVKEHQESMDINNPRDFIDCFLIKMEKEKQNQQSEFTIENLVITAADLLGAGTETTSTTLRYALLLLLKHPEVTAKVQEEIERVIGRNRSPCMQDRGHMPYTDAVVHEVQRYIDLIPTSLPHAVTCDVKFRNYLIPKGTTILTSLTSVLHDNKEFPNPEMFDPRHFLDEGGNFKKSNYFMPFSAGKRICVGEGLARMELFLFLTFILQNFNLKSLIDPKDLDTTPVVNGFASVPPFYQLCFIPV

CC(C)CCNC1=CC(=O)c2ccccc2C1=O
concentration at 2 h [1]: 4930 ng/g
concentration at 4 h [2]: 3760 ng/g
concentration at 1 h [3]: 1690 ng/mL
concentration at 8 h [4]: 3220 ng/mL
AUC(0-t) [5]: 1720 ng·h/mL
concentration at 8 h [6]: 2630 ng/g
Activity (Mus musculus): 100%
Activity [7]: Non-Toxic
IC50 (Cytochrome P450 1A2): 5.57 µM
IC50 (Cytochrome P450 2C19): 16.4 µM
Kp at 4 h [8]: 1
IC50 [9]: > 30 µM
Activity [10]: Toxic
Activity [11]: Toxic
Cmax [12]: 1910 ng/mL
Activity (Danio rerio): 19%
IC50 (Cytochrome P450 2C9): 29.3 µM
concentration at 0.5 h [13]: 3320 ng/g
IC50 (Cytochrome P450 3A4): > 100 µM
concentration at 1 h [14]: 3940 ng/g
